M5 ag = CHRM5 agonism in calcium assay | P08912 | CHO-K1 hM5 cells, Fluo-8 calcium fluorescence; 0% DMSO wells, 100% maximal acetylcholine response | activation, % at 3 µM | 360,000 compounds, 0.19% hits;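 active means activation above the run's mean over test compounds plus 3 SD, cut at about 23% in these data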;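 further: signal is peak over basal fluorescence ratio across the kinetic read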
Target sequence (P08912 whole entry, looked up): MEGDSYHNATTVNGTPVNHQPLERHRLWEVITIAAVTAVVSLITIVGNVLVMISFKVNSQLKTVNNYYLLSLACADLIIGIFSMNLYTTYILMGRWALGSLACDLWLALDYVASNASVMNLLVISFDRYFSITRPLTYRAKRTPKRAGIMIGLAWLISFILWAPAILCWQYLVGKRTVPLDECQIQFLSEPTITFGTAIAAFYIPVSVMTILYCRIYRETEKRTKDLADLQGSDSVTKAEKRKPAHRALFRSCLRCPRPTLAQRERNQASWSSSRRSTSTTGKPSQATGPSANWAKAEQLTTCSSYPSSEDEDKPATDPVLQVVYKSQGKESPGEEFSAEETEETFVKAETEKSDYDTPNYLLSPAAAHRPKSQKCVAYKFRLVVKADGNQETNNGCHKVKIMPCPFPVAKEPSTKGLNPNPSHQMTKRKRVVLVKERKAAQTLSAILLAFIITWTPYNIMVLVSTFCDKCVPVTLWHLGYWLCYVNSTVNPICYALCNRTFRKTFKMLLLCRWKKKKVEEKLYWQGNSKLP
M1 PAM = positive allosteric modulators of human M1 muscarinic receptor; AID 588819; CHO-K1 hM1, Fluo-8 calcium fluorescence, ACh EC20; 0% = ACh EC20, 100% = maximal ACh; activation, % at 3 µM; 360,000 compounds, 0.088% hits; P11229; in the data active means activation above about 19%, passing the limit was not always enough
CHRM5 PAM = CHRM5 positive allosteric modulation. 360,000 compounds, 0.3% hits. CHO-K1 hM5, Fluo-8 calcium, ACh EC20 PAM; 0% = ACh EC20, 100% = ACh EC100. AID 624038. P08912. activation, % at 3 µM;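 active means activation above the run cutoff, the mean activation of all test compounds plus 3 SD, cut at about 18% in these data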
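Measured by: Fluo-8 calcium fluorescence; material: human M5 receptor in CHO-K1 cells; schedule: Post-acetylcholine fluorescence recording 140 s; benchmarks: low control EC20 acetylcholine (0%), high control EC100 acetylcholine (100%); read-out: Max/basal fluorescence ratio as % of EC20–EC100 ACh window; compound: single dose, 3 µM nominal final test concentration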
CHRM1 agonist = agonists of human M1 muscarinic receptor; CHO-K1 hM1, Fluo-8 calcium fluorescence, agonist mode; 0% DMSO, 100% acetylcholine EC100; activation, % at 3 µM; 360,000 compounds, 0.33% hits;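 active means activation above the run's mean compound activation plus 3 SD, cut at about 16% in these data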;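 further: peak over basal fluorescence ratio within a 140 s kinetic read after compound addition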
CHRM1 antagonist = antagonists of human M1 muscarinic receptor. 360,000 compounds, 1.3% hits. inhibition, % at 3 µM. P11229. CHO-K1 hM1, Fluo-8 calcium fluorescence, ACh EC80 antagonist. AID 588852;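 active means percent inhibition above its own plate's cutoff, namely the mean of that plate's compound wells plus 3 SD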;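 further: peak over basal fluorescence ratio during 140 s after agonist addition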
M5 antag = CHRM5 antagonism in calcium assay. P08912. CHO-hM5 cells, Fluo-8 calcium fluorescence, ACh EC80. inhibition, % at 3 µM. 360,000 compounds, 0.59% hits. AID 624040;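 active means inhibition above a per-plate cutoff, the mean of that plate's test compounds plus 3 SD, cut at about 27% in these data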
Each line names hits and unclear results; the compound was inactive in the other large screens. Sampled rows, rich in hits. Any-hit rate of the full collection: about 2%.

O=C(OCC(=O)N1CCCC1=O)c1cccc(S(=O)(=O)N2CCOCC2)c1	CHRM5 PAM 32.5
O=C(Nc1ccc2c(c1)OCCO2)C(C1CC1)N1CCN(C/C=C/c2ccccc2)CC1 (centres undefined)	none
COCCN(C(=O)Cc1coc2cc(C)c(C)cc12)c1c(N)n(Cc2ccccc2)c(=O)[nH]c1=O	M5 antag 100
Nc1nc2ccccc2n1S(=O)(=O)c1ccc(Cl)cc1	CHRM1 antagonist 79, M5 antag 40
COc1ccc(C2=NNC(=O)CC2)cc1	CHRM5 PAM 24
COc1ccc(N2C(=O)CSC23C(=O)Nc2ccccc23)cc1 (centres undefined)	none
COc1cccc(C=NN(C)c2c([N+](=O)[O-])cc(C(F)(F)F)cc2[N+](=O)[O-])c1O	none
COc1cc(OC)cc(C2=Cc3ccccc3C(CC(=O)c3ccco3)N2c2ccc(-c3cccnc3)cc2)c1 (centres undefined)	none (no result: M1 PAM, CHRM1 agonist, CHRM1 antagonist)
CS(=O)(=O)N(CC(=O)Nc1c(F)cccc1F)c1ccc(C23CC4CC(CC(C4)C2)C3)cc1	CHRM1 agonist 21.0
COc1ccc(N2CC(O)(c3ccc(F)cc3)[N+]3=C2CCCC3)cc1 (centres undefined)	CHRM1 antagonist 47
CC(C)c1ccc(N2C(=O)CSC23C(=O)N2CCCc4cccc3c42)cc1 (centres undefined)	CHRM1 antagonist 98, M5 antag 48
CN(C)CCn1c2c(c(SCC(=O)Nc3ccccc3)nc1=O)CCCC2	none
COc1cc(NC(=O)c2ccno2)cc(C(=O)Nc2cccc(C(F)(F)F)c2)c1	CHRM1 antagonist 31
Cc1cc(C)cc(NC(=O)c2nnn(Cc3cc(C)ccc3C)c2N)c1	M5 ag 28, CHRM1 agonist 26
CCCCC(=O)N(C)c1c(CC)nc2c(OCC(=O)N3CCOCC3)cccn12	none
COc1ccc(CNCCC(c2ccc(OC(C)C)cc2)C(C)C)cc1OC (centres undefined)	none
COc1cc(NC(=O)c2cc3cccc(OC)c3o2)cc(C(=O)Nc2cccc(C(F)(F)F)c2)c1	none
CCc1nc2c(OCCOc3ccccc3)cccn2c1N(C)C(=O)c1ccc(C)cc1	CHRM1 antagonist 44
COc1ccc(Nc2nc3ccccc3s2)cc1	none
CCCCn1c(NCCN(C)C)nc2c1c(=O)[nH]c(=O)n2C	CHRM5 PAM 22
COc1ccc(NC(=O)CN2CCC(n3c(C)nc4cc(F)ccc43)CC2)c(OC)c1	none
CCCCSCCCNC(=O)c1ccc2c(c1)N(CC)C(=O)c1ccccc1S2=O (centres undefined)	none
O=C1C2C3c4ccccc4C(c4ccccc43)C2C(=O)N1c1nc(-c2ccccc2)cs1 (centres undefined)	M1 PAM 20
COc1ccc(N/C(N)=N/c2nc(C)cc(C)n2)cc1	none
CC(=O)Nc1ccc(CN2CCCC(C(=O)c3cccc(C(F)(F)F)c3)C2)cc1 (centres undefined)	CHRM1 antagonist 64
O=C(Nc1ccc2c(c1)OCCO2)C(c1cc2ccccc2o1)N1CCN(C/C=C/c2ccccc2)CC1 (centres undefined)	CHRM1 antagonist 36.2
Cc1nc2c(OCc3ccc(C#N)cc3)cccn2c1N(C)Cc1cccs1	CHRM1 antagonist 45
O=C(NCc1ccccc1)OC1CC2CC1[C@H]1CCCCN1C2=O (some centres undefined)	none (no result: M1 PAM, CHRM1 agonist, CHRM1 antagonist)
O=c1cc(CO)[nH]nc1CO	none
C=CCn1c(=S)[nH]c2cc(C(=O)Nc3ccc(F)cc3)ccc2c1=O	CHRM1 antagonist 23
COc1cccc(NC(=S)N2CCC(NC(=O)C3CCCCC3)CC2)c1	none
CCC1CCCCN1S(=O)(=O)c1ccc(S(=O)(=O)N(Cc2cccs2)C2CC2)cc1 (centres undefined)	CHRM1 antagonist 63
CCCCNC(=O)c1nc(C2CCN(S(=O)(=O)c3ccccc3C(F)(F)F)CC2)oc1-c1cccc(C(F)(F)F)c1	none
O=C(Nc1c(-c2ccc3c(c2)OCO3)[nH][nH]c1=O)c1cnccn1	none
Cc1ccc(CN2CCC(n3nccc3NC(=O)CCOc3ccccc3)CC2)cc1C	none
CCCCOc1ccc(CN2CCCCC2)cc1	CHRM1 antagonist 42
Cc1ccc(S(=O)(=O)n2c(N)nc3ccccc32)cc1	CHRM1 antagonist 98, M5 antag 76
COc1ccc(C(=O)N2CCC(C)(C(=O)O)C2)c(OC)c1 (centres undefined)	none
O=C(Nc1nnc(-c2ccc3c(c2)CCCC3)o1)c1ccccc1	CHRM1 agonist 17
CSCCC(C(=O)NC(C)(C)C)n1c(-c2cccc(NC(C)=O)c2)nc2ccccc21 (centres undefined)	none (no result: M1 PAM, CHRM1 agonist, CHRM1 antagonist)
COc1ccc(CCN2C(=O)c3ccccc3C2c2nnnn2Cc2ccccc2)cc1OC (centres undefined)	none (no result: M1 PAM, CHRM1 agonist, CHRM1 antagonist)
COc1ccc(C(=O)/C=C2/C(=O)Nc3ccccc32)cc1OC	CHRM1 agonist 18, CHRM1 antagonist 33
Cc1noc(C)c1S(=O)(=O)NC(=O)C1(C)CCN1C(=O)CC(c1ccccc1)c1ccccc1 (centres undefined)	none
CCOC(=O)C1(C)CCCN(C(=O)c2c(-c3ccccc3)noc2C)C1 (centres undefined)	none
CC(OC(=O)c1c2c(nc3ccccc13)/C(=C\c1ccc3c(c1)OCO3)CCC2)C(=O)Nc1ccc(S(N)(=O)=O)cc1 (centres undefined)	none
Cc1ccc(OC(C)C(=O)Nc2ccc(S(=O)(=O)N3CCOCC3)cc2)cc1 (centres undefined)	CHRM1 agonist 22.0
Cc1cc(C)c(C)c(OCCCCN(C)Cc2ccccc2)c1	CHRM1 antagonist 65
COc1ccc(Nc2nc(Cl)c(C=O)s2)cc1	CHRM1 antagonist 36.7
COC(=O)CCCC[C@@H]1O[C@H](CCc2ccccc2)CC2=C1C(=O)OC(C)(C)O2	none (no result: M1 PAM, CHRM1 agonist, CHRM1 antagonist)
CCc1nc2c(OCC3CCCCC3)cccn2c1N(C)C(=O)c1ccccc1F	none
O=C(Nc1cc(F)c(Br)cc1F)c1ccc(Cl)cc1	CHRM1 antagonist 39.1
Cc1cc(Cl)c(OCCOCCN2CCC(C)CC2)c(Br)c1	CHRM1 antagonist 55
Cc1ccc(NC(=O)c2ccc(NCc3ccc(F)cc3)nc2)cc1	M5 antag 31.8
Cc1cc(C(C)(C)C)ccc1OCCOCCN1CCCC1	CHRM1 antagonist 33
OC(CN1CCN(C(c2ccccc2)c2ccccc2)CC1)c1ccccc1 (centres undefined)	none

Compound activity: PubChem, The Scripps Research Institute Molecular Screening Center
